Test results reported in ChEMBL document CHEMBL4052815, “Amphiphilic Modulation of Glycosylated Antitumor Ether Lipids Results in a Potent Triamino Scaffold against Epithelial Cancer Cell Lines and BT474 Cancer Stem Cells” (J Med Chem, 2017).
Calls of active or inactive are those of the source. The calls are words filed in the database; no cut-off is given here.

Legend:
[1] = tested on: BT-474; assay: Cytotoxicity against human BT474 cells assessed as decrease in cell viability after 48 hrs by MTS assay; type: functional; settings: BT-474, 48 h
Summary of the method: (§1)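 Cells grown at 37 °C, 5% CO2, with 10% FBS and penicillin/streptomycin: MDA-MB-231, JIMT1 and DU145 in DMEM, PC3 in F12K, BT474 in Hybricare, MiaPaCa2 in DMEM plus 2.5% horse serum. Cells (7500–9000/well) were plated for 24 h, then exposed to 0–20 µM for 48 h. MTS was added for 1–4 h and OD490 read, blank-subtracted, relative to vehicle. CC50 was read from plots; mean ± SD, six independent determinations.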

[2] = tested on: MDA-MB-231; assay: Cytotoxicity against human MDA-MB-231 cells assessed as decrease in cell viability after 48 hrs by MTS assay; type: functional; settings: MDA-MB-231, 48 h; summary of the method: as §1
[3] = tested on: BT-474; assay: Induction of disintegration of human BT474 cancer stem cell spheroids at 7.5 uM after 3 days by microscopic method; type: functional, cell-based
Summary of the method: (§2)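 BT474 stem-cell spheroids (ALDH1-sorted, formed over 6 days in Mammocult on ultra-low adhesion plates) exposed to 0, 7.5 or 20 µM for 3 days. Integrity was judged by light microscopy at ×10 against untreated spheroid wells.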

[4] = tested on: MIA PaCa-2; assay: Cytotoxicity against human MIAPaCa2 cells assessed as decrease in cell viability after 48 hrs by MTS assay; type: functional; settings: MIA PaCa-2, 48 h; summary of the method: as §1
[5] = tested on: JIMT-1; assay: Cytotoxicity against human JIMT1 cells assessed as decrease in cell viability after 48 hrs by MTS assay; type: functional; settings: JIMT-1, 48 h; summary of the method: as §1
[6] = tested on: DU-145; assay: Cytotoxicity against human DU145 cells assessed as decrease in cell viability after 48 hrs by MTS assay; type: functional; settings: DU-145, 48 h; summary of the method: as §1
[7] = tested on: BT-474; assay: Induction of disintegration of human BT474 cancer stem cell spheroids at 20 uM after 3 days by microscopic method; type: functional, cell-based; summary of the method: as §2
[8] = tested on: BT-474; assay: Cytotoxicity against human BT474 cancer stem cell spheroids assessed as cell viability at 20 uM after 3 days by MTS assay relative to control; settings: BT-474, 72 h
[9] = tested on: PC-3; assay: Cytotoxicity against human PC3 cells assessed as decrease in cell viability after 48 hrs by MTS assay; type: functional; settings: PC-3, 48 h; summary of the method: as §1
[10] = tested on: BT-474; assay: Cytotoxicity against human BT474 cancer stem cell spheroids assessed as decrease in cell viability at 2 to 10 uM after 3 days by MTS assay
[11] = tested on: BT-474; assay: Cytotoxicity against human BT474 cancer stem cell spheroids assessed as decrease in cell viability up to 20 uM after 3 days by MTS assay
[12] = tested on: JIMT-1; assay: Cytotoxicity against human JIMT1 cells assessed as decrease in cell viability at 2 to 8 uM in presence of pan-caspase inhibitor Q-VD-OPh after 48 hrs by MTS assay; type: functional, cell-based
Summary of the method: (§3)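 DU145 or JIMT1 cells seeded for 24 h, then given 40 µM pan-caspase inhibitor along with varying compound concentrations. Incubation continued 48 h, then MTS (20% v/v) for 1–4 h, OD490 read. Values are blank-subtracted and relative to vehicle controls; mean ± SD.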

[13] = tested on: DU-145; assay: Cytotoxicity against human DU145 cells assessed as decrease in cell viability at 2 to 8 uM in presence of pan-caspase inhibitor Q-VD-OPh after 48 hrs by MTS assay; type: functional, cell-based; summary of the method: as §3

With `CCCCCCCCCCCCCCCCOC[C@H](CO[C@@H]1O[C@H](CNCCCN)[C@@H](O)[C@H](O)[C@H]1N)OC` the CC50 [1] was > 20 µM, the CC50 [2] was 13.5 µM and the Activity [3] was “Active”. It also gave a CC50 [4] of 18.5 µM, a CC50 [5] of 13.5 µM and a CC50 [6] of 16.5 µM. For the same compound, the Activity [7] was “inactive”, the viability at 20 µM [8] was 0% and the CC50 [9] was 12.5 µM.

`CCCCCCCCCCCCCCCCOC[C@H](CO[C@@H]1O[C@H](CO)[C@@H](O)[C@H](O)[C@H]1N)OC` was tested, and the CC50 [1] was 8 µM, the CC50 [2] was 7.1 µM and the Activity [10] was “Active”. For the same compound, the CC50 [4] was 9 µM, the CC50 [5] was 9 µM and the CC50 [6] was 10 µM. The CC50 [9] was 13.5 µM.

In the case of `CCCCCCCCCCCCCCCCOC[C@@H](COC1O[C@H](CN)[C@@H](O)[C@H](O)[C@H]1N)OC` (some centres undefined), the Activity [10] is reported as “Active”.

For `NCCCCCCCCCCCCO[C@@H]1O[C@H](CN)[C@@H](O)[C@H](O)[C@H]1N`, the CC50 [1] was > 20 µM, the CC50 [2] was > 20 µM and the Activity [3] was “inactive”. For the same compound, the CC50 [4] was > 20 µM, the CC50 [5] was > 20 µM and the Activity [11] was “inactive”. For the same compound, the CC50 [6] was > 20 µM, the Activity [7] was “inactive” and the CC50 [9] was > 20 µM.

In the case of `CCCCCCCCCCCCCCCCOC[C@H](CO[C@@H]1O[C@H](CN)[C@@H](O)[C@H](O)[C@H]1NCCCN)OC`, the CC50 [1] is reported as > 20 µM, the CC50 [2] is reported as 17.5 µM and the Activity [3] is reported as “Active”. For the same compound, the CC50 [4] was 14.5 µM, the CC50 [5] was 12.5 µM and the CC50 [6] was 18.5 µM. For the same compound, the Activity [7] was “inactive”, the viability at 20 µM [8] was 0% and the CC50 [9] was 14.5 µM.

`COc1cccc2c1C(=O)c1c(O)c3c(c(O)c1C2=O)C[C@@](O)(C(=O)CO)C[C@@H]3O[C@H]1C[C@H](N)[C@H](O)[C@H](C)O1` was tested, and the Activity [3] was “inactive”, the Activity [12] was “inactive” and the Activity [11] was “Active”. For the same compound, the Activity [13] was “inactive”.
